Experimental data published in ChEMBL document CHEMBL2331520, “Synthesis, surface tension properties and antibacterial activities of amphiphilic D-galactopyranose derivatives” (Eur J Med Chem, 2013).
≈ marks a conversion by molar mass, not a printed value.

Experiments:
[1] = test system: Mycolicibacterium smegmatis; assay: Antibacterial activity against Mycobacterium smegmatis CIP 73.26 assessed as growth inhibition at 37 degC after 24 hrs by liquid broth dilution method; format: functional; conditions: CIP 73.26, 24 h
Outline: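 Inoculum at 0.5 McFarland (~1.5 × 10⁸ cfu/mL). DMSO stock (1 g/L) serially diluted in the same medium 1:2 to 1:512. Shaken 24 h at 150 rpm, 37 °C. MIC = lowest concentration with no OD600 rise in any replicate versus negative control.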

[2] = test system: Pseudomonas aeruginosa; assay: Antibacterial activity against Pseudomonas aeruginosa CIP A22 assessed as growth inhibition at 30 degC after 24 hrs by liquid broth dilution method; format: functional; conditions: CIP A22, 24 h
Outline: (§1)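 Strains kept at -80 °C in LB broth with 20% glycerol and grown from 1% (v/v) stock in nutritive broth (yeast extract 1 g/L, meat extract 2 g/L, peptone 5 g/L, NaCl 5 g/L) at 30 °C. Overnight culture adjusted to 0.5 McFarland (~1.5 × 10⁸ cfu/mL). Compound stock 1 g/L in DMSO, serially diluted in broth 1:2 to 1:512, mixed 1:1 with inoculum. Incubation 24 h, 150 rpm, 30 °C. OD600 read; MIC = lowest concentration with no OD increase in all replicates versus negative control.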

[3] = test system: Micrococcus luteus; assay: Antibacterial activity against Micrococcus luteus CIP 53.45 assessed as growth inhibition at 30 degC after 24 hrs by liquid broth dilution method; format: functional; conditions: CIP 53.45, 24 h; outline: as §1
[4] = test system: Staphylococcus aureus; assay: Antibacterial activity against Staphylococcus aureus subsp aureus CIP 53.154 assessed as growth inhibition at 30 degC after 24 hrs by liquid broth dilution method; format: functional; conditions: CIP 53.154, 24 h; outline: as §1
[5] = test system: Sinorhizobium meliloti; assay: Antibacterial activity against Sinorhizobium meliloti Rm1021 assessed as growth inhibition at 30 degC after 24 hrs by liquid broth dilution method; format: functional; conditions: Rm1021, 24 h; outline: as §1
[6] = test system: Geobacillus stearothermophilus; assay: Antibacterial activity against Bacillus stearothermophilus ATTC 12980 assessed as growth inhibition at 30 degC after 24 hrs by liquid broth dilution method; format: functional; conditions: ATTC 12980, 24 h; outline: as §1
[7] = test system: Dickeya chrysanthemi; assay: Antibacterial activity against Erwinia chrysanthemi EC3937 assessed as growth inhibition at 30 degC after 24 hrs by liquid broth dilution method; format: functional; conditions: EC3937, 24 h; outline: as §1
[8] = test system: Citrobacter freundii; assay: Antibacterial activity against Citrobacter freundii ATCC 6750 assessed as growth inhibition at 30 degC after 24 hrs by liquid broth dilution method; format: functional; conditions: ATCC 6750, 24 h; outline: as §1
[9] = test system: Escherichia coli; assay: Antibacterial activity against Escherichia coli ATCC 10536 assessed as growth inhibition at 30 degC after 24 hrs by liquid broth dilution method; format: functional; conditions: ATCC 10536, 24 h; outline: as §1
[10] = test system: Enterobacter cloacae; assay: Antibacterial activity against Enterobacter cloacae ATCC 13047 assessed as growth inhibition at 30 degC after 24 hrs by liquid broth dilution method; format: functional; conditions: ATCC 13047, 24 h; outline: as §1
[11] = Critical micelle concentration of the compound by wilhelmy method; format: physicochemical
Outline: (§2)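 Wilhelmy plate method at 293 K. Concentrated solution added stepwise from a syringe into ultrapure water, stirred gently 30 s after each addition, then equilibrium surface tension read. Each value is the mean of at least three measurements (SD within ±1.5% of mean). Transducer precision 0.1 mN/m; platinum plate flame-cleaned. Surface tension plotted against molar concentration to give CMC and γCMC.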

[12] = Gamma critical micelle concentration of the compound by wilhelmy method; format: physicochemical; outline: as §2

| Structure (SMILES) | MIC [1] [µg/mL] | MIC [2] [µg/mL] | MIC [3] [µg/mL] | MIC [4] [µg/mL] | MIC [5] [µg/mL] | MIC [6] [µg/mL] | MIC [7] [µg/mL] | MIC [8] [µg/mL] | MIC [9] [µg/mL] | MIC [10] [µg/mL] | CMC [11] | gammaCMC [12] |
| --- | --- | --- | --- | --- | --- | --- | --- | --- | --- | --- | --- | --- |
| CCCCCCCCOC[C@H]1O[C@@H]2OC(C)(C)O[C@@H]2[C@H]2OC(C)(C)O[C@H]21 | ≥ 250 | ≥ 250 | ≥ 250 | ≥ 250 | ≥ 250 | ≥ 250 | ≥ 250 | ≥ 250 | ≥ 250 | ≥ 250 |  |  |
| CCCCCCCCOC[C@H]1O[C@H](O)[C@H](O)[C@@H](O)[C@H]1O | ≥ 250 | ≥ 250 | ≥ 250 | ≥ 250 | ≥ 250 | ≥ 250 | ≥ 250 | ≥ 250 | ≥ 250 | ≥ 250 | 12 mmol/L | 28 mN/meter |
| CCCCCCCCCCCCOC[C@H]1O[C@H](O)[C@H](O)[C@@H](O)[C@H]1O | ≥ 250 | ≥ 250 | ≥ 250 | ≥ 250 | ≥ 250 | ≥ 250 | ≥ 250 | ≥ 250 | ≥ 250 | ≥ 250 | Not Active | Not Active |
| CCCCCCCCOCC#CCOC[C@H]1O[C@@H]2OC(C)(C)O[C@@H]2[C@H]2OC(C)(C)O[C@H]21 | 62.5 (≈ 142 µM) | 62.5 (≈ 142 µM) | 62.5 (≈ 142 µM) | 125 (≈ 284 µM) | 62.5 (≈ 142 µM) | 62.5 (≈ 142 µM) | 62.5 (≈ 142 µM) | 62.5 (≈ 142 µM) | 62.5 (≈ 142 µM) | 62.5 (≈ 142 µM) |  |  |
| CCCCCCCCOCCCCOC[C@H]1O[C@H](O)[C@H](O)[C@@H](O)[C@H]1O | 62.5 (≈ 171 µM) | 62.5 (≈ 171 µM) | 62.5 (≈ 171 µM) | 125 (≈ 343 µM) | 62.5 (≈ 171 µM) | 62.5 (≈ 171 µM) | 62.5 (≈ 171 µM) | 125 (≈ 343 µM) | 62.5 (≈ 171 µM) | 62.5 (≈ 171 µM) | 0.3 mmol/L | 30 mN/meter |
| CCCCCCCCOCC#CCOC[C@H]1O[C@H](O)[C@H](O)[C@@H](O)[C@H]1O | 62.5 (≈ 173 µM) | 125 (≈ 347 µM) | 62.5 (≈ 173 µM) | 125 (≈ 347 µM) | 62.5 (≈ 173 µM) | 62.5 (≈ 173 µM) | 62.5 (≈ 173 µM) | 125 (≈ 347 µM) | 62.5 (≈ 173 µM) | 62.5 (≈ 173 µM) | 0.06 mmol/L | 30 mN/meter |
| CCCCCCCCOc1ccc(OC[C@H]2O[C@H](O)[C@H](O)[C@@H](O)[C@H]2O)cc1 | 62.5 (≈ 163 µM) | 125 (≈ 325 µM) | 62.5 (≈ 163 µM) | 125 (≈ 325 µM) | 62.5 (≈ 163 µM) | 62.5 (≈ 163 µM) | 62.5 (≈ 163 µM) | 125 (≈ 325 µM) | 62.5 (≈ 163 µM) | 62.5 (≈ 163 µM) | Not Active | Not Active |
| CCCCCCCCCCCCOCCCCOC[C@H]1O[C@H](O)[C@H](O)[C@@H](O)[C@H]1O | 62.5 (≈ 149 µM) | 62.5 (≈ 149 µM) | 15.6 (≈ 37.1 µM) | 125 (≈ 297 µM) | 62.5 (≈ 149 µM) | 31.2 (≈ 74.3 µM) | 62.5 (≈ 149 µM) | 62.5 (≈ 149 µM) | 62.5 (≈ 149 µM) | 62.5 (≈ 149 µM) | 0.023 mmol/L | 48 mN/meter |
| CCCCCCCCCCCCOCC#CCOC[C@H]1O[C@H](O)[C@H](O)[C@@H](O)[C@H]1O | 62.5 (≈ 150 µM) | 62.5 (≈ 150 µM) | 3.91 (≈ 9.39 µM) | 62.5 (≈ 150 µM) | 31.2 (≈ 75 µM) | 7.81 (≈ 18.7 µM) | 62.5 (≈ 150 µM) | 62.5 (≈ 150 µM) | 62.5 (≈ 150 µM) | 62.5 (≈ 150 µM) | 0.032 mmol/L | 35 mN/meter |
| CCCCCCCCCCCCOc1ccc(OC[C@H]2O[C@H](O)[C@H](O)[C@@H](O)[C@H]2O)cc1 | 62.5 (≈ 142 µM) | 62.5 (≈ 142 µM) | 62.5 (≈ 142 µM) | 125 (≈ 284 µM) | 62.5 (≈ 142 µM) | 62.5 (≈ 142 µM) | 62.5 (≈ 142 µM) | 125 (≈ 284 µM) | 62.5 (≈ 142 µM) | 62.5 (≈ 142 µM) | 3.1 mmol/L | 54 mN/meter |
| O=C(N[C@H](CO)[C@H](O)c1ccc([N+](=O)[O-])cc1)C(Cl)Cl [CHLORAMPHENICOL] | 1.95 (≈ 6.03 µM) | 1.95 (≈ 6.03 µM) | < 0.98 | < 0.98 | < 0.98 | 3.9 (≈ 12.1 µM) | 0.98 (≈ 3.03 µM) | 7.8 (≈ 24.1 µM) | < 0.98 | < 0.98 |  |  |

Next, values leading:

| MIC [1] [µg/mL] | MIC [2] [µg/mL] | MIC [3] [µg/mL] | MIC [4] [µg/mL] | MIC [5] [µg/mL] | MIC [6] [µg/mL] | MIC [7] [µg/mL] | MIC [8] [µg/mL] | MIC [9] [µg/mL] | MIC [10] [µg/mL] | CMC [11] | gammaCMC [12] | Structure (SMILES) |
| --- | --- | --- | --- | --- | --- | --- | --- | --- | --- | --- | --- | --- |
| ≥ 250 | ≥ 250 | ≥ 250 | ≥ 250 | ≥ 250 | ≥ 250 | ≥ 250 | ≥ 250 | ≥ 250 | ≥ 250 |  |  | CCCCCCCCCCCCOC[C@H]1O[C@@H]2OC(C)(C)O[C@@H]2[C@H]2OC(C)(C)O[C@H]21 |
| 62.5 (≈ 141 µM) | 62.5 (≈ 141 µM) | 62.5 (≈ 141 µM) | 125 (≈ 281 µM) | 62.5 (≈ 141 µM) | 62.5 (≈ 141 µM) | 62.5 (≈ 141 µM) | 62.5 (≈ 141 µM) | 62.5 (≈ 141 µM) | 62.5 (≈ 141 µM) |  |  | CCCCCCCCOCCCCOC[C@H]1O[C@@H]2OC(C)(C)O[C@@H]2[C@H]2OC(C)(C)O[C@H]21 |
| 62.5 (≈ 135 µM) | 125 (≈ 269 µM) | 62.5 (≈ 135 µM) | 125 (≈ 269 µM) | 62.5 (≈ 135 µM) | 62.5 (≈ 135 µM) | 62.5 (≈ 135 µM) | 125 (≈ 269 µM) | 62.5 (≈ 135 µM) | 62.5 (≈ 135 µM) |  |  | CCCCCCCCOc1ccc(OC[C@H]2O[C@@H]3OC(C)(C)O[C@@H]3[C@H]3OC(C)(C)O[C@H]32)cc1 |
| 31.2 (≈ 62.4 µM) | 62.5 (≈ 125 µM) | 15.6 (≈ 31.2 µM) | 125 (≈ 250 µM) | 62.5 (≈ 125 µM) | 31.2 (≈ 62.4 µM) | 62.5 (≈ 125 µM) | 62.5 (≈ 125 µM) | 62.5 (≈ 125 µM) | 62.5 (≈ 125 µM) |  |  | CCCCCCCCCCCCOCCCCOC[C@H]1O[C@@H]2OC(C)(C)O[C@@H]2[C@H]2OC(C)(C)O[C@H]21 |
| 62.5 (≈ 126 µM) | 62.5 (≈ 126 µM) |  | 125 (≈ 252 µM) | 62.5 (≈ 126 µM) | 15.6 (≈ 31.4 µM) | 62.5 (≈ 126 µM) | 62.5 (≈ 126 µM) | 62.5 (≈ 126 µM) | 62.5 (≈ 126 µM) |  |  | CCCCCCCCCCCCOCC#CCOC[C@H]1O[C@@H]2OC(C)(C)O[C@@H]2[C@H]2OC(C)(C)O[C@H]21 |
| 62.5 (≈ 120 µM) | 125 (≈ 240 µM) | 31.2 (≈ 60 µM) | 125 (≈ 240 µM) | 62.5 (≈ 120 µM) | 62.5 (≈ 120 µM) | 62.5 (≈ 120 µM) | 62.5 (≈ 120 µM) | 62.5 (≈ 120 µM) | 62.5 (≈ 120 µM) |  |  | CCCCCCCCCCCCOc1ccc(OC[C@H]2O[C@@H]3OC(C)(C)O[C@@H]3[C@H]3OC(C)(C)O[C@H]32)cc1 |
